Reference: paper PMC8418994 (Structure (London, England : 1993), 2021)

Key:
[Y473E]-PPARγ LBD [1] = TR-FRET coregulator interaction assay; format: biochemical, human
[Y473E]-PPARγ LBD [2] = Isothermal titration calorimetry; format: binding, human; conditions: ITC at 25°C; Figure S7; in words
Summary of the method: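 Human PPARγ LBD Y473E mutant (residues 203–477), expressed His-tagged in E. coli BL21(DE3), purified by Ni-NTA and gel filtration. Protein at 30 μM in the cell; test compound at 300 μM in the syringe. Both in 20 mM potassium phosphate pH 7.4, 50 mM KCl, 5 mM TCEP, 0.5 mM EDTA, 0.17% DMSO. A 0.4 μL pre-injection, then nineteen 2 μL injections at 25°C, stirring 1200 rpm.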

PPARγ LBD = target: T1, PPARγ LBD (Homo sapiens, UniProt P37231); test: TR-FRET fluorescent tracer ligand displacement assay; format: binding
T1 sequence (P37231 203-477 isoform P37231-2): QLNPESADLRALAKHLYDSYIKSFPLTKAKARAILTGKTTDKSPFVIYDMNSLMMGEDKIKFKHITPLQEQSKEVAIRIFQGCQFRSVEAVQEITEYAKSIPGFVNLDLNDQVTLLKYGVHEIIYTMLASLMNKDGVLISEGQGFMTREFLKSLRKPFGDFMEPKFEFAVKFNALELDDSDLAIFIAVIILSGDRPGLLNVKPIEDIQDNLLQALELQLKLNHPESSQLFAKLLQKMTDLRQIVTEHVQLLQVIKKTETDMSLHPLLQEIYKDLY

Row | Structure (SMILES) | concentration-dependent effect on interaction of the TRAP220/MED1 coactivator peptide ([Y473E]-PPARγ LBD [1]) | binding affinity to [Y473E]-PPARγ LBD ([Y473E]-PPARγ LBD [2]) | Ki (PPARγ LBD)
1 | CN(CCOc1ccc(C[C@H](Nc2ccccc2C(=O)c2ccccc2)C(=O)O)cc1)c1ccccn1 [GW1929] | essentially no concentration-dependent effect | reasonably high affinity | 
2 | Cc1oc(-c2ccccc2)nc1CCC(=O)c1ccc(CC2SC(=O)NC2=O)cc1 (stereo not drawn) [darglitazone] |  |  | ≤ 1 nM
